# Laboratory results taken from ChEMBL document CHEMBL4190227, “Syntheses, toxicities and anti-inflammation of H2S-donors based on non-steroidal anti-inflammatory drugs” (Eur J Med Chem, 2017).
# Active and inactive are the calls of the source. The calls are words filed in the database; no cut-off is given here.
# Test system: RAW264.7
# Assay: Antiinflammatory activity in mouse RAW264.7 cells assessed as increase in LPS-induced HO-1 expression at 100 uM incubated for 24 hrs post LPS induction by ELISA relative to contol
# Type: functional
# Settings: not given
# Method in brief: (§1)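 LPS (1 μg/mL) for 4 h, then compound at 10, 50, 100 μM for 24 h; cells lysed in RIPA, spun 12,000×g 10 min, protein normalised by BCA to 0.1 mg/mL; target (TNF-α, HO-1, IL-10 or COX-2) quantified by sandwich ELISA kit with mouse-specific polyclonal antibodies; four independent experiments.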
row,SMILES,fold change (FC)
1,COc1ccc2cc(C(C)C(=O)Oc3ccc(C(N)=S)cc3)ccc2c1 (stereo not given) [ATB-346],<=2

# Test system: L02
# Assay: Cytotoxicity against human LO2 cells assessed as reduction in cell survival after 24 hrs by MTT assay
# Type: cell-based
# Settings: L02, 24 h
row,SMILES,IC50 [µM]
1,NC(=S)c1ccc(OC(=O)c2ccccc2Cl)cc1,1090
2,COc1ccc2cc(C(C)C(=O)Oc3ccc(C(N)=S)cc3)ccc2c1 (stereo not given) [ATB-346],3610

# Test system: RAW264.7
# Assay: Antiinflammatory activity in mouse RAW264.7 cells assessed as increase in LPS-induced IL10 levels at 10 to 100 uM incubated for 24 hrs post LPS induction by ELISA
# Type: functional, cell-based
# Settings: not given
# Method in brief: as §1
row,SMILES,Activity
1,COc1ccc2cc(C(C)C(=O)Oc3ccc(C(N)=S)cc3)ccc2c1 (stereo not given) [ATB-346],Active

# Test system: not listed separately
# Assay: Cytotoxicity against mouse RAW264.7 cells assessed as cell viability at 10 to 100 uM treated for 24 hrs in absence of LPS by MTT assay
# Type: cell-based
# Settings: RAW264.7 cells, read-out: Activity
# Method in brief: (§2)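 Macrophages in high-glucose DMEM + 10% heat-inactivated FBS, 2 mM glutamine, 37 °C, 5% CO2; exposed 24 h to 10, 50, 100 μM with or without LPS 1 μg/mL; MTT added 4 h, formazan dissolved in DMSO, A570, expressed as % of control; four independent experiments.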
row,SMILES,"viability at 24 h, up to 100 µM [%]"
1,COc1ccc2cc(C(C)C(=O)Oc3ccc(C(N)=S)cc3)ccc2c1 (stereo not given) [ATB-346],70 to 110

# Test system: not listed separately
# Assay: Drug degradation in phosphate buffer assessed as H2S release by measuring test compound half life at 40 uM measured every 5 mins in presence of TECP by UV-Vis spectrometry
# Type: physicochemical
# Settings: not given
# Method in brief: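 Sulfide release at 37.5 °C: donor (40 mM THF stock) added to pH 7.4 phosphate buffer with 1.0 mM TECP; aliquots taken every 5 min into methylene blue cocktail (zinc acetate, N,N-dimethyl-1,4-phenylenediamine, FeCl3 in HCl), A670 read 15 min later; H2S from Na2S calibration curve; concentration vs time curve; four independent experiments.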
row,SMILES,half-life at 40 µM [min]
1,NC(=S)c1ccc(OC(=O)c2ccccc2Cl)cc1,7.1
2,COc1ccc2cc(C(C)C(=O)Oc3ccc(C(N)=S)cc3)ccc2c1 (stereo not given) [ATB-346],13.4

# Test system: RAW264.7
# Assay: Inhibition of LPS-induced COX2 expression in mouse RAW264.7 cells at 10 to 100 uM incubated for 24 hrs post LPS induction by ELISA
# Type: functional, cell-based
# Settings: not given
# Method in brief: as §1
row,SMILES,inhibition
1,COc1ccc2cc(C(C)C(=O)Oc3ccc(C(N)=S)cc3)ccc2c1 (stereo not given) [ATB-346],Active

# Target: T1, Nitric oxide synthase, inducible (Mus musculus) (UniProt P29477)
# T1 sequence (whole entry): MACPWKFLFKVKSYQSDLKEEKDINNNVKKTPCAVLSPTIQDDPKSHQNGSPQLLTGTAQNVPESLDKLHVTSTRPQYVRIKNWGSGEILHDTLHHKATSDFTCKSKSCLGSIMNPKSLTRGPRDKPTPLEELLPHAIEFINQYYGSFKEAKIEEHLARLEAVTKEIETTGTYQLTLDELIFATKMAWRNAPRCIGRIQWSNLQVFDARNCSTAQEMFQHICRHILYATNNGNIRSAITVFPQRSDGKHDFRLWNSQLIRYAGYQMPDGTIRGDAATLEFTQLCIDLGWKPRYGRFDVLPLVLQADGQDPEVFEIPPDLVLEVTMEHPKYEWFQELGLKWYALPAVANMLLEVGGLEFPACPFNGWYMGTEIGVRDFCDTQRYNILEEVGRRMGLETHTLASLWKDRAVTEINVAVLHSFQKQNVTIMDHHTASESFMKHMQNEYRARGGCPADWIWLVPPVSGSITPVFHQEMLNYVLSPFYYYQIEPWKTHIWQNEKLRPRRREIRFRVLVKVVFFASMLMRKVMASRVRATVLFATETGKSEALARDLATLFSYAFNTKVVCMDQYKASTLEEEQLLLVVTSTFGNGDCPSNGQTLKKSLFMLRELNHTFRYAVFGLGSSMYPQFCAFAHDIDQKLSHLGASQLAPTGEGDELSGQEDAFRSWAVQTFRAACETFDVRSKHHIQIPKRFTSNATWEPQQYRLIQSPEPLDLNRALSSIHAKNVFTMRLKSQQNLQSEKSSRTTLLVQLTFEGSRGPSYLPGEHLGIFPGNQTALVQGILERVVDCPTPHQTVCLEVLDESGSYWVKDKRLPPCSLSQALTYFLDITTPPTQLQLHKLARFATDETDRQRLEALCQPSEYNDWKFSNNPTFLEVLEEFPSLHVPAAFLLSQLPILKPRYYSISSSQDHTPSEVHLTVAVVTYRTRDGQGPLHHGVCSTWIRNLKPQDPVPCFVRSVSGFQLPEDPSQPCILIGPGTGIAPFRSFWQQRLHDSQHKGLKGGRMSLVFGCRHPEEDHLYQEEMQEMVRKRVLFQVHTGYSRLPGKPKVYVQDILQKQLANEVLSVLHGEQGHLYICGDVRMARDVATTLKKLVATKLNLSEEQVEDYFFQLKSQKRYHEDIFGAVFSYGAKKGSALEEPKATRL
# Assay: Inhibition of iNOS in mouse RAW264.7 cells assessed as reduction in LPS-induced NO production administered for 24 hrs post LPS induction by Griess method
# Type: cell-based
# Settings: not given
# Method in brief: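 RAW264.7 cells stimulated with LPS 1 μg/mL for 4 h, then compound (10, 50, 100 μM) for 24 h; culture medium reacted with Griess reagents I and II, absorbance 570 nm; nitrite from sodium nitrite standard curve (0–100 μM in medium); four independent experiments, mean ± SD.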
row,SMILES,inhibition
1,COc1ccc2cc(C(C)C(=O)Oc3ccc(C(N)=S)cc3)ccc2c1 (stereo not given) [ATB-346],Dose-dependent effect

# Test system: RAW264.7
# Assay: Antiinflammatory activity in mouse RAW264.7 cells assessed as reduction in LPS-induced TNFalpha levels incubated for 24 hrs post LPS induction by ELISA
# Type: functional, cell-based
# Settings: not given
# Method in brief: as §1
row,SMILES,Activity
1,COc1ccc2cc(C(C)C(=O)Oc3ccc(C(N)=S)cc3)ccc2c1 (stereo not given) [ATB-346],Dose-dependent effect

# Test system: RAW264.7
# Assay: Antiinflammatory activity in mouse RAW264.7 cells assessed as increase in LPS-induced HO-1 expression incubated for 24 hrs post LPS induction by ELISA
# Type: functional, cell-based
# Settings: not given
# Method in brief: as §1
row,SMILES,Activity
1,COc1ccc2cc(C(C)C(=O)Oc3ccc(C(N)=S)cc3)ccc2c1 (stereo not given) [ATB-346],Dose-dependent effect

# Test system: HepG2
# Assay: Cytotoxicity against human HepG2 cells assessed as reduction in cell survival after 24 hrs by MTT assay
# Type: cell-based
# Settings: HepG2, 24 h
row,SMILES,IC50 [µM]
1,NC(=S)c1ccc(OC(=O)c2ccccc2Cl)cc1,1060
2,COc1ccc2cc(C(C)C(=O)Oc3ccc(C(N)=S)cc3)ccc2c1 (stereo not given) [ATB-346],228

# Test system: RAW264.7
# Assay: Antiinflammatory activity in mouse RAW264.7 cells assessed as increase in IL10 levels at 10 to 100 uM measured after 24 hrs in absence of LPS by ELISA
# Type: functional, cell-based
# Settings: not given
# Method in brief: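 Macrophages exposed 24 h to 10, 50, 100 μM without LPS; lysates (RIPA, 12,000×g spin) normalised by BCA to 0.1 mg/mL protein; IL-10 measured by mouse-specific sandwich ELISA kit; four independent experiments, mean ± SD.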
row,SMILES,Activity
1,COc1ccc2cc(C(C)C(=O)Oc3ccc(C(N)=S)cc3)ccc2c1 (stereo not given) [ATB-346],Active

# Test system: not listed separately
# Assay: Cytotoxicity against mouse RAW264.7 cells assessed as cell viability at 10 to 100 uM treated for 24 hrs post LPS induction by MTT assay
# Type: cell-based
# Settings: RAW264.7 cells, read-out: Activity
# Method in brief: as §2
row,SMILES,"viability at 24 h, up to 100 µM [%]"
1,COc1ccc2cc(C(C)C(=O)Oc3ccc(C(N)=S)cc3)ccc2c1 (stereo not given) [ATB-346],70 to 110
